{"source": "ChEMBL document CHEMBL5712920", "about": "“The histone methyltransferase inhibitor A-366 enhances hemoglobin expression in erythroleukemia cells upon co-exposure with chemical inducers in culture” (J Biol Res (Thessalon), 2021)", "key": {"[1]": {"test": "Cytotoxicity against HMBA-stiumulated mouse FLC clone 745 cells assessed as cell viability measured after 48 hrs by Neubauer chamber based microscopic analysis (reference value: 50.563%)", "format": "toxicity", "conditions": "HMBA-stimulated FLC clone 745 cells, read-out: Activity"}, "FLC clone 745 [2]": {"system": "FLC clone 745", "test": "Induction of cell cycle arrest in HMBA-stimulated mouse FLC clone 745 cells assessed as accumulation cells at G2/M phase at 10^-6 M after 72 hrs by PI staining based flow cytometric analysis (reference value: 9.86%)", "format": "functional", "conditions": "dose 1 10^-6M, at 1 µM", "procedure,_shortened": "(§1)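 MEL cells plated at 5 × 10^5 per well and synchronized by serum deprivation for 24 h. Cells then incubated with compound at 10−6 M, alone or with HMBA 5 × 10−3 M, for 24, 48 and 72 h. Fixed in 70% ethanol overnight at 4 °C, stained with propidium iodide, and DNA content measured by flow cytometry to assign subG1, G1, S, G2/M and >4N fractions.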"}, "FLC clone 745 [3]": {"system": "FLC clone 745", "test": "Induction of cell cycle arrest in mouse FLC clone 745 cells assessed as accumulation cells at G1/G0 phase at 10^-6 M after 72 hrs by PI staining based flow cytometric analysis (reference value: 26.4%)", "format": "functional", "conditions": "dose 1 10^-6M, at 1 µM", "procedure,_shortened": "as §1"}, "[4]": {"test": "Inhibition of G9a/GLP in HMBA-stiumulated mouse FLC clone 745 cells assessed as increase in erythroid differentiation at IC50 concentration measured after 96 hrs by benzidine-H2O2 based assay (reference value: 79.45%)", "conditions": "condition erythroleukemia"}, "FLC clone 745 [5]": {"system": "FLC clone 745", "test": "Induction of cell cycle arrest in mouse FLC clone 745 cells assessed as accumulation cells at G1/G0 phase at 10^-6 M after 48 hrs by PI staining based flow cytometric analysis (reference value: 25.43%)", "format": "functional", "conditions": "dose 1 10^-6M, at 1 µM", "procedure,_shortened": "as §1"}, "FLC clone 745 [6]": {"system": "FLC clone 745", "test": "Inhibition of G9a/GLP in HMBA-stiumulated mouse FLC clone 745 cells assessed as increase in HBB mRNA expression at 10^-6 M after 48 hrs by qPCR analsysis", "format": "cell-based", "conditions": "dose 1.0 10^-6M", "procedure,_shortened": "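MEL cells treated for 48 h with HMBA 5 × 10−3 M plus compound at 10−6 M. Total RNA reverse-transcribed, and β-globin transcripts measured by qPCR. Data normalized to β-actin using the 2−ΔΔCt method; Student's t-test.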"}, "FLC clone 745 [7]": {"system": "FLC clone 745", "test": "Induction of cell cycle arrest in HMBA-stimulated mouse FLC clone 745 cells assessed as accumulation cells at > 4N phase at 10^-6 M after 24 hrs by PI staining based flow cytometric analysis (reference value: 9.83%)", "format": "functional", "conditions": "dose 1 10^-6M, at 1 µM", "procedure,_shortened": "as §1"}, "FLC clone 745 [8]": {"system": "FLC clone 745", "test": "Induction of cell cycle arrest in mouse FLC clone 745 cells assessed as accumulation cells at G2/M phase at 10^-6 M after 48 hrs by PI staining based flow cytometric analysis (reference value: 28.15%)", "format": "functional", "conditions": "dose 1 10^-6M, at 1 µM", "procedure,_shortened": "as §1"}, "FLC clone 745 [9]": {"system": "FLC clone 745", "test": "Induction of cell cycle arrest in mouse FLC clone 745 cells assessed as accumulation cells at S phase at 10^-6 M after 48 hrs by PI staining based flow cytometric analysis (reference value: 29.53%)", "format": "functional", "conditions": "dose 1 10^-6M, at 1 µM", "procedure,_shortened": "as §1"}, "K562": {"system": "K562", "test": "Induction of apoptosis in human K562 cells assessed as effect on caspase-8 mRNA expression level at 1 to 10 uM cells after 48 hrs by qPCR analysis", "format": "toxicity, cell-based", "conditions": "k562, 48 h, dose 1-10 µM", "procedure,_shortened": "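K562 cells at 10^5 cells/ml grown without compound (control) or with 10−6 M or 10−5 M compound for 48 h. Total RNA isolated, then checked by gel electrophoresis and spectrophotometry. Transcripts quantified by qPCR.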"}, "FLC clone 745 [10]": {"system": "FLC clone 745", "test": "Induction of cell cycle arrest in HMBA-stimulated mouse FLC clone 745 cells assessed as accumulation cells at G1/G0 phase at 10^-6 M after 24 hrs by PI staining based flow cytometric analysis (reference value: 17.28%)", "format": "functional", "conditions": "dose 1 10^-6M, at 1 µM", "procedure,_shortened": "as §1"}, "FLC clone 745 [11]": {"system": "FLC clone 745", "test": "Induction of cell cycle arrest in HMBA-stimulated mouse FLC clone 745 cells assessed as accumulation cells at subG1 phase at 10^-6 M after 48 hrs by PI staining based flow cytometric analysis (reference value: 43.83%)", "format": "functional", "conditions": "dose 1 10^-6M, at 1 µM", "procedure,_shortened": "as §1"}, "FLC clone 745 [12]": {"system": "FLC clone 745", "test": "Induction of cell cycle arrest in mouse FLC clone 745 cells assessed as accumulation cells at G2/M phase at 10^-6 M after 24 hrs by PI staining based flow cytometric analysis (reference value: 14.35%)", "format": "functional", "conditions": "dose 1 10^-6M, at 1 µM", "procedure,_shortened": "as §1"}, "FLC clone 745 [13]": {"system": "FLC clone 745", "test": "Induction of cell cycle arrest in HMBA-stimulated mouse FLC clone 745 cells assessed as accumulation cells at > 4N phase at 10^-6 M after 72 hrs by PI staining based flow cytometric analysis (reference value: 4.66%)", "format": "functional", "conditions": "dose 1 10^-6M, at 1 µM", "procedure,_shortened": "as §1"}, "FLC clone 745 [14]": {"system": "FLC clone 745", "test": "Induction of cell cycle arrest in HMBA-stimulated mouse FLC clone 745 cells assessed as accumulation cells at G1/G0 phase at 10^-6 M after 48 hrs by PI staining based flow cytometric analysis (reference value: 15.23%)", "format": "functional", "conditions": "dose 1 10^-6M, at 1 µM", "procedure,_shortened": "as §1"}, "FLC clone 745 [15]": {"system": "FLC clone 745", "test": "Induction of cell cycle arrest in mouse FLC clone 745 cells assessed as accumulation cells at subG1 phase at 10^-6 M after 48 hrs by PI staining based flow cytometric analysis (reference value: 9.79%)", "format": "functional", "conditions": "dose 1 10^-6M, at 1 µM", "procedure,_shortened": "as §1"}}, "note": "Active and inactive are the calls of the source. The calls are words filed in the database; no cut-off is given here."}
{"molecule": "COc1cc2c(cc1OCCCN1CCCC1)N=C(N)C21CCC1", "values": [{"measurement": "viability at 48 h", "setting": "[1]", "value": 42.8, "unit": "%"}, {"measurement": "Activity", "setting": "FLC clone 745 [2]", "value": 6.21, "unit": "%"}, {"measurement": "Activity", "setting": "FLC clone 745 [3]", "value": 14.22, "unit": "%"}, {"measurement": "inhibition (INH)", "setting": "[4]", "value": 83.75, "unit": "%"}, {"measurement": "Activity", "setting": "FLC clone 745 [5]", "value": 21, "unit": "%"}, {"measurement": "inhibition", "setting": "FLC clone 745 [6]", "value": "Active"}, {"measurement": "Activity", "setting": "FLC clone 745 [7]", "value": 9.28, "unit": "%"}, {"measurement": "Activity", "setting": "FLC clone 745 [8]", "value": 22.21, "unit": "%"}, {"measurement": "Activity", "setting": "FLC clone 745 [9]", "value": 29.12, "unit": "%"}, {"measurement": "Activity", "setting": "K562", "value": "Non-Toxic"}, {"measurement": "Activity", "setting": "FLC clone 745 [10]", "value": 12.13, "unit": "%"}, {"measurement": "Activity", "setting": "FLC clone 745 [11]", "value": 50.9, "unit": "%"}, {"measurement": "Activity", "setting": "FLC clone 745 [12]", "value": 9.04, "unit": "%"}, {"measurement": "Activity", "setting": "FLC clone 745 [13]", "value": 2.89, "unit": "%"}, {"measurement": "Activity", "setting": "FLC clone 745 [14]", "value": 11.73, "unit": "%"}, {"measurement": "Activity", "setting": "FLC clone 745 [15]", "value": 18.28, "unit": "%"}]}
